Bioassay records deposited in PubChem BioAssay by Johns Hopkins Ion Channel Center.
TRPC6 activator: activates the mouse TRPC6 cation channel. 0.13% of 310,000 active. HEK293-TRPC6 membrane potential dye fluorescence; hits give high values. B-score at 10 µM. Q61143;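 active = B-score of the integrated fluorescence ratio above library mean plus 3 SD, and starting fluorescence ratio within library mean plus 5 SD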;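 also: higher score means more depolarization so channel activation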
Target sequence (Q61143 whole entry, looked up): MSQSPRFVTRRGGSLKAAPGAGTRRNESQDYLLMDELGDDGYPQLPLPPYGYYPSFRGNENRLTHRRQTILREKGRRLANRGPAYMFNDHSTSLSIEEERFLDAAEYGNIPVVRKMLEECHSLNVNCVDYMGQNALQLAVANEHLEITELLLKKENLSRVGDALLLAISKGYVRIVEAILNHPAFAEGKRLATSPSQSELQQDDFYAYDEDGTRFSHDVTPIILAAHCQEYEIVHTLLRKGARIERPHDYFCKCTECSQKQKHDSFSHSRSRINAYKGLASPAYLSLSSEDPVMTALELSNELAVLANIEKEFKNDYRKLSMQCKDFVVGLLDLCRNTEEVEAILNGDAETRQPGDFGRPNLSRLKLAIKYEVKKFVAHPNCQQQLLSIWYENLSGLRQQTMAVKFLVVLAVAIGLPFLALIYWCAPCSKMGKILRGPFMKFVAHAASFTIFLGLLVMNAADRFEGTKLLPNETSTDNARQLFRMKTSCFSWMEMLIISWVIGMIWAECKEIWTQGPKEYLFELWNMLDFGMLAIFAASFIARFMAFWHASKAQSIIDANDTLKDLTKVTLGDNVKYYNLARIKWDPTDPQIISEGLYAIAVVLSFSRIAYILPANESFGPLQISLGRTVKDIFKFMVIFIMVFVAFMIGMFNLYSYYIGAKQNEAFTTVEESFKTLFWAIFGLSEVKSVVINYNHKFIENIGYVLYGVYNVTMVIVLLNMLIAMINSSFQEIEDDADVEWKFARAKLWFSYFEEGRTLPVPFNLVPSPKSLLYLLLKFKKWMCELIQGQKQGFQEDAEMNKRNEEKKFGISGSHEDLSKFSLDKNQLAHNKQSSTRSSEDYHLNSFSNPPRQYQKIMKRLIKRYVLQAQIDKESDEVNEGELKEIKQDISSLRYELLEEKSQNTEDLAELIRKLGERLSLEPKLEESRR
TRPC4 agonist: opens the mouse TRPC4 cation channel | Q9QUQ5 | HEK293 TRPC4beta/mu-opioid, Fluo4 calcium fluorescence; hits give high values | B-score at 10 µM | 0.49% of 310,000 active;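 active = B-score above 5 SD of library B-scores, and initial fluorescence ratio not above library mean plus 5 SD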;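 also: positive B-score marks a calcium rise read as TRPC4 activation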
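Assay system – TRPC4beta and mu-opioid receptor HEK293 stable cells · Measured by – Fluo4 fluorescence, kinetic · Schedule – dye loading 45 min room temperature, 110 s kinetic read · Read-out – B-scored integrated calcium fluorescence ratio · Controls – buffer and maximal DAMGO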
TRPC4 block: TRPC4 (mouse) channel inhibition. Q9QUQ5. HEK293 TRPC4beta/mu-opioid, DAMGO-evoked Fluo4 calcium flux; hits give low values. B-score at 10 µM. 0.39% of 300,000 active. AID 2247;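 active = B-score over 3 SD under the library average, no early fluorescence shift, positive overall ratio signal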
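material = TRPC4beta/mu-opioid receptor HEK293 cell line | probe or stimulus = sequential submaximal and maximal DAMGO stimulation | compound dosing = one concentration per compound | measured by = Fluo4 Ca2+ flux fluorescence | evaluation = integrated fluorescence ratio relative to baseline, converted to per-well B score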
TRPC4 potent: allosterically enhances the mouse TRPC4 cation channel; Q9QUQ5; HEK293 TRPC4beta/mu-opioid, DAMGO EC20, Fluo-4 Ca2+ flux; hits give high values; B-score at 10 µM; 0.42% of 310,000 active;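 active = B-score of calcium response area above 5 SD of library B-scores, with initial fluorescence ratio within 5 SD of library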;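 also: B-score of integrated fluorescence ratio over time as area under calcium response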
TRPC6 inhibitor: mouse TRPC6 channel inhibition | HEK293-TRPC6, membrane potential dye, ACh-evoked depolarization; hits give low values | B-score at 10 µM | 1.1% of 310,000 active | AID 2553;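 active = B-score under library mean minus 3 SD, initial fluorescence not abnormally high, positive integrated signal ratio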;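 also: B-score derived from integrated fluorescence ratio over the kinetic read; more negative B-score means stronger inhibition of depolarization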
TRPC4 sel inh 2: mouse TRPC4 off-target activity of TRPC6 inhibitors, second screen; inhibition, % at 10 µM; shares compounds with TRPC6 inhibitor; 42% of 920 active; HEK293 TRPC4/MOR, membrane potential dye fluorescence; channel activated by saturating DAMGO dose;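 active = compounds whose fluorescence signal differed from control wells by over 3 SD, either direction, in both duplicate plates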
TRPC4 spec: tests whether TRPC6 inhibitors also affect mouse TRPC4 | shares compounds with TRPC6 inhibitor | HEK293 TRPC4/mu-opioid, membrane potential fluorescence | activity change, negative = inhibition, % at 10 µM | 61% of 920 active | AID 2777;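 active = rise or fall in signal beyond 3 SD of buffer-only wells in both replicate plates, either sign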;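 also: integrated kinetic ratio of fluorescence range over baseline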
HEK293 MPD ctr 2-1: second check of TRPC6 inhibitor effects in parental HEK293 cells; parental HEK293 membrane potential dye fluorescence; maximal acetylcholine challenge after compound addition; AID 2779; signal change vs control, % at 10 µM; shares compounds with TRPC6 inhibitor; 31% of 920 active;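 active = membrane potential signal moving either way by over 3 SD of the maximum-effect control, in both duplicate plates, meaning non-specific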
HEK293 MPD ctr-1: counter-screen for TRPC6 inhibitors: effect in parental HEK293 cells. parental HEK293 membrane potential dye fluorescence. AID 2780. 60% of 920 active. shares compounds with TRPC6 inhibitor. membrane potential signal change, % at 10 µM;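 active = membrane potential signal shifting up or down by more than 3 SD of buffer-only wells, on both duplicate plates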
HEK293 MPD ctr-2: counter-screen for TRPC6 modulators: effect in parental HEK293 cells; shares compounds with TRPC6 inhibitor; membrane potential dye fluorescence; membrane potential signal change, % at 10 µM; 51% of 2,400 active; AID 488924;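 active = membrane potential signal moves up or down beyond 5 SD from buffer-only wells, on both duplicate plates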
HEK293 MPD ctr 2-2: parental HEK293 nonspecific activity of TRPC6 modulators, second screen; inhibition, % at 10 µM; shares compounds with TRPC6 inhibitor; AID 488926; 14% of 2,400 active; membrane potential dye fluorescence; after compound, maximal acetylcholine stimulation;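 active = membrane potential signal drops by more than 5 SD from the mean control signal, in both duplicate plates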;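 also: plate controls were acetylcholine ECmax control wells for no effect and buffer only wells for full effect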
TRPC4/MOR mod: tests whether TRPC6 modulators also affect mouse TRPC4; shares compounds with TRPC6 inhibitor; HEK293 TRPC4/mu-opioid, membrane potential fluorescence; percent change from control (negative = decrease, positive = increase), % at 10 µM; 69% of 2,400 active; AID 488927;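 active = membrane potential signal moved up or down beyond 5 SD of buffer control wells, in both duplicate plates, actives on both sides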;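 also: plate controls were assay buffer wells for no effect and DAMGO maximal-effect wells for full effect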
TRPC4/MOR inh 2: second selectivity test of TRPC6 modulators against mouse TRPC4; shares compounds with TRPC6 inhibitor; HEK293 TRPC4/mu-opioid, membrane potential dye fluorescence; stimulated with maximal-effect DAMGO; inhibition, % at 10 µM; 55% of 2,400 active;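 active = drop in membrane potential signal beyond 5 SD of the control wells in both duplicate plates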;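 also: TRPC4 counter screen for TRPC6 hits run under conditions tuned for TRPC6 not TRPC4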
TRPC6 block conf: confirmation of mouse TRPC6 inhibitors; shares compounds with TRPC6 inhibitor; HEK293-TRPC6, membrane potential dye, ACh-evoked depolarization; inhibition, % at 10 µM; 43% of 3,300 active; AID 488960;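 active = fluorescence ratio falls more than 5 SD below the full-stimulation control mean, in both duplicate runs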;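 also: integrated fluorescence ratio of peak minus minimum over baseline after agonist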
TRPC6 act confirm: mouse TRPC6 activator confirmation | AID 488961 | activation, % at 10 µM | shares compounds with TRPC6 inhibitor | HEK293-TRPC6 membrane potential dye fluorescence, FDSS | 11% of 2,800 active;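 active = ratio signal rise beyond 5 SD above unstimulated control wells' mean, seen in both duplicate runs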;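 also: plate controls were buffer EC0 wells for no effect and acetylcholine ECmax response for full effect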
Numbers without * were called inactive; i = inactive; . = no result given. Shown are actives, neighbours in structure and some others; about 2.3% of the full set was active somewhere.

SMILES	TRPC6 activator	TRPC4 agonist	TRPC4 block	TRPC4 potent	TRPC6 inhibitor	TRPC6 block conf	TRPC6 act confirm	others
CCc1sc(C(=O)Nc2cccnc2)cc1Br	i	i	i	i	i	.	.
Cc1nnsc1C(=O)N/N=C/c1ccc2ccccc2c1O	i	i	i	i	-7.62*	i	.	TRPC4 sel inh 2=i;TRPC4 spec=27.0%*;HEK293 MPD ctr 2-1=-47.0%*;HEK293 MPD ctr-1=19.0%*
Cc1ccc(-c2nc(SCC(=O)c3c(N)n(C)c(=O)n(C)c3=O)n[nH]2)cc1	i	i	i	i	-5.11*	i	i	HEK293 MPD ctr-2=i;HEK293 MPD ctr 2-2=i;TRPC4/MOR mod=i;TRPC4/MOR inh 2=i
Clc1ccc2c(c1)C(N1CCNCC1)=Nc1ccccc1O2	i	i	i	i	-5.1*	i	i	HEK293 MPD ctr-2=i;HEK293 MPD ctr 2-2=i;TRPC4/MOR mod=8.0%*;TRPC4/MOR inh 2=48.0%*
O=C(N/N=C/c1ccccc1OC(F)F)NC1CCCCC1	i	i	i	i	i	.	.
OC(C#CCN1CCCC1)(c1ccccc1)c1cccnc1 (stereo unspecified)	i	i	i	i	-6.09*	81.5%*	i	HEK293 MPD ctr-2=i;HEK293 MPD ctr 2-2=69.0%*;TRPC4/MOR mod=i;TRPC4/MOR inh 2=i
CCN(CC)CCNS(=O)(=O)c1ccc(C(=O)NN)cc1	i	i	i	i	i	.	.
O=c1oc2ccc(Cl)cc2cc1-c1ccccc1	i	i	i	i	i	.	.
O=C(CN(c1cc(Cl)ccc1Cl)S(=O)(=O)c1ccccc1)N1CCOCC1	i	i	i	i	i	.	.
CCN1CCN(c2c(Cl)cccc2NC(=O)c2ccc3nsnc3c2)CC1	i	63*	i	19*	-9.64*	47.5%*	i	HEK293 MPD ctr-2=-206.0%*;HEK293 MPD ctr 2-2=i;TRPC4/MOR mod=-35.5%*;TRPC4/MOR inh 2=64.5%*
CCCc1cc(C(=O)Cc2ccc(F)cc2)c(O)cc1O	i	i	i	i	i	.	.
O=[N+]([O-])c1cccc(S(=O)(=O)N2CCN(c3ccccn3)CC2)c1	i	i	i	i	i	.	.
CCN(CC#CCC(O)(c1ccccc1)C1CCCC1)C(C)C (stereo unspecified)	i	i	i	i	-5.58*	55.5%*	.	HEK293 MPD ctr-2=188.0%*;HEK293 MPD ctr 2-2=i;TRPC4/MOR mod=33.5%*;TRPC4/MOR inh 2=i
CN(C)/C=C1\Cc2ccccc2C1=O	i	i	i	i	i	.	.
